An excerpt weighted towards active compounds, which were near 1.3% of everything screened.
proCasp3 act – activators of human procaspase-3 | recombinant procaspase-3 D3A, Ac-DEVD-pNA absorbance 405 nm | activation, % at 8.5 µM | actives 0.11% (n = 330,000);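 active means activation above the mean of all tested compounds plus 3 SD, cut at about 21% in these data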;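 further: 0% = DMSO alone and 100% = DMSO wells spiked with extra 5 µM PC-3 D3A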
Target sequence (P42574 whole entry D9A/D28A/D175A): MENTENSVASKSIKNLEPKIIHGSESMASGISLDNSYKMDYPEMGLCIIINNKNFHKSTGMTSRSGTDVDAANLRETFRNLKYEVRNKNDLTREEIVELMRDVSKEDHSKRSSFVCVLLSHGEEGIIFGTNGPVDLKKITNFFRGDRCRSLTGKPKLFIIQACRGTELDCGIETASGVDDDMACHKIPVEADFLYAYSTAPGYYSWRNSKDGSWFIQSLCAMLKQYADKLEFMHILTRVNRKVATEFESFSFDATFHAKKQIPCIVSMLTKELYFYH
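assay system = Procaspase-3 D3A mutant | signal = absorbance at 405 nm, 0 and 120 min | times = 1 h preincubation plus 2 h reaction at 25 °C | repeats = single replicate | read-out = % activation between DMSO and enzyme-spiked controls | medium = Zinc-free HEPES saline buffer with Triton X-100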
CHT PAM – allosterically activates the human high affinity choline transporter; Q9GZV3; AID 488977; B-score at 10 µM; CHT-expressing cells, membrane potential dye, choline EC20; active compounds read high; LV-AA mutant CHT in HEK293 cells; actives 0.49% (n = 310,000);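 active means initial fluorescence not abnormally high and integrated response B-score, plate-corrected, over 3 SD above library mean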
procasp7 counter – counter-screen for procaspase-3 activators: activators of human procaspase-7. P55210. recombinant procaspase-7, Ac-DEVD-pNA absorbance 405 nm; D23A/D198A/D206A triple mutant, cannot self-cleave; scale: DMSO 0, 5 µM enzyme 100. activation, % at 8.5 µM. actives 0.093% (n = 330,000);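 active means percent activation above the screen-wide mean plus 3 SD, cut at about 25% in these data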
Target sequence (P55210 whole entry D23A/D198A/D206A): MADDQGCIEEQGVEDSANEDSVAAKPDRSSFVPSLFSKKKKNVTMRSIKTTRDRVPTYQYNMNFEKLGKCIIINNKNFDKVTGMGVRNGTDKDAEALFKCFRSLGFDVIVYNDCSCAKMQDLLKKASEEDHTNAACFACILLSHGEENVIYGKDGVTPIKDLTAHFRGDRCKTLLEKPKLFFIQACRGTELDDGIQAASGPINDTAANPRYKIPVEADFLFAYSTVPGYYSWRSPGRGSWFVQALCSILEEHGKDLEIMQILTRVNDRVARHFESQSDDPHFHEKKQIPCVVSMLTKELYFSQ
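Material: Procaspase-7 triple mutant (PC-7 D3A) | Quantity: 2 µM procaspase-7 mutant as dispensed | Reagent: DEVD-pNA substrate | Times: 1 h preincubation, 2 h reaction | Technique: 405 nm absorbance of p-nitroaniline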
CHT inh – inhibitors of human choline transporter CHT; Q9GZV3; CHT-expressing cells, membrane potential dye, choline response; active compounds read low; B-score at 10 µM; actives 0.86% (n = 310,000);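 active means B-score over 3 SD under the library average, and starting fluorescence ratio not unusually high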;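 further: choline stimulus applied at its EC90 after an EC20 pre-addition; B-score computed on integrated fluorescence ratio after choline addition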
Starred values were filed as active, the others as inactive; i = inactive; x = no result shown.

SMILES	proCasp3 act	CHT PAM	procasp7 counter	CHT inh
O=C(NCc1ccc(Cl)cc1)c1n[nH]c([N+](=O)[O-])c1Cl	9	i	-5	-8.5*
Cc1c(C(c2cccc([N+](=O)[O-])c2O)c2c(C)n(C)n(-c3ccccc3)c2=O)c(=O)n(-c2ccccc2)n1C	2	i	-4	i
CCN1C(=O)[C@H]2[C@H]3CN=C(SCc4ccc(OC)cc4)N3[C@@](CC)(C(=O)OC)[C@H]2C1=O	-3	x	-1	x
CC(C)NCC(O)Cn1c2c(c3ccccc31)CCc1c-2cnn1-c1ccccc1 (stereo not given)	-14	i	-1	-6.5*
CCn1cc(C(=O)O)c(=O)c2cnc(N3CCNCC3)nc21	2	11*	3	i
C=CCOc1ccc(/C=C/C(=O)OCC(=O)N(C)CC(=O)Nc2ccc(F)cc2)cc1	5	i	1	i
N#Cc1ccccc1OCCCN1CCC(Cc2ccccc2)CC1	-1	i	1	-9*
CC1CCC(C(=O)c2c(O)c3ccccc3oc2=O)CC1 (stereo not given)	-5	i	4	-11*
Cc1ccc(Oc2ccc(S(=O)(=O)N3CCOCC3)cc2C(N)=O)cc1C	-5	i	9	i
Cc1ccc(-c2nc(=S)c3c(n2Cc2ccco2)CC(C)(C)OC3)cc1	-10	12*	-2	i
CCOC(=O)c1c(NC(=O)CSc2nnc(C)s2)sc2c1CCN(C)C2	-5	7.6*	8	i
Cc1cn([C@@H](CCCCNC(=O)OC(C)(C)C)C(=O)NCCCCCCCCCCC(=O)N2CCN(C(=O)OC(C)(C)C)CC2)nn1	0	i	-8	-5.8*
COc1cc(OC)c(NC(C)C(=O)N2CCCC2)cc1Cl (stereo not given)	-6	i	-3	-8.7*
Cc1cccc(OCC(=O)Nc2ccc(C(=O)Nc3ccccc3C(=O)O)cc2)c1C	6	i	0	-5.6*
COc1ccc(S(=O)(=O)Nc2ccc(F)c(F)c2)cc1Cl	10	i	-1	-6.4*
CN(C)C1=NC[C@H](Cc2ccccc2)N1CC1CCC(C(C)(C)C)CC1 (stereo not given in full)	0	15*	-5	i
COC(=O)C1CCN(CC(=O)Nc2cc(Cl)ccc2OC)CC1	2	i	3	-9.7*
C[C@H]1COc2c(N3CCN(C)CC3)c(F)cc3c(=O)c(C(=O)O)cn1c23	-7	8.9*	-4	i
CC(=O)O[C@H]1C[C@@H]2CC[C@@H]3[C@H](CC[C@@]4(C)[C@H]3C[C@H]([N+]3(C)CCCCC3)[C@@H]4OC(C)=O)[C@@]2(C)C[C@@H]1N1CCCCC1	6	6.5*	1	i
CCCCCCCCCCCCCCCC[n+]1cccc2ccccc21	-16	8.7*	-10	i
N#C/C(N=Nc1ccccc1O)=N\Nc1ccccc1O	-7	i	-20	-11*
c1ccc(CSc2ccc(-c3ccccn3)nn2)nc1	2	i	4	i
CS(=O)(=O)c1ccc(-c2sc3ccccc3c2C(=O)N2CCN(c3ccc(F)cc3)CC2)cc1	-4	x	-2	x
Cn1c(SCc2nc(-c3ccccc3)no2)nnc1-c1ccco1	8	i	-8	i
Cc1ccccc1C(=O)N=c1c(C#N)cc2c(=O)n3cccc(C)c3nc2n1Cc1ccco1	-17	i	-21	i
SMILES	proCasp3 act	CHT PAM	procasp7 counter	CHT inh
Cc1cc2n(n1)C(c1ccc(N(C)C)cc1)Nc1ccccc1-2 (stereo not given)	20	i	47*	i
CC(=O)[C@@]1(O)CC[C@H]2[C@@H]3CCC4=CC(=O)CC[C@]4(C)[C@H]3[C@@H](O)C[C@@]21C	3	i	3	-6.6*
Cc1c(N2C(=O)/C(=C/c3ccccc3)SC2=S)c(=O)n(-c2ccccc2)n1C	-10	i	-23	i
Cc1cc(NC(=O)CCC(=O)N(c2ccccc2C)C(C(=O)NC2CCCC2)c2ccccc2)no1 (stereo not given)	8	i	11	i
CCCCn1c2c(c(=N)c3ccccc31)CCC2	2	i	-3	i
COc1ccc(Nc2nc(C)nc3c2nnn3Cc2ccccc2Cl)c(OC)c1	-3	i	10	i
Cc1oc(-c2ccccc2Cl)nc1CS(=O)(=O)CC(=O)NC1CCCC1	-2	i	6	i
CC(=O)Nc1ccc(N2CCc3c(C)c(C#N)c4nc5ccccc5n4c32)cc1	65*	i	90*	i
Cc1cc(C)nc(NC(=O)c2cc([N+](=O)[O-])cc([N+](=O)[O-])c2)n1	1	7.2*	0	i
[O-][n+]1c2ccccc2c2n1CCCN=C2c1ccc(Cl)cc1	0	i	1	i
Cc1sc2ccc3sccc3c2[n+]1C	-24	12*	-41	i
CCOC(=O)c1cc([N+](=O)[O-])c([N+](=O)[O-])cc1NC(C)=O	-7	i	15	-5.9*
CC(=O)Nc1ccc(S(=O)(=O)NCC2CCCO2)cc1 (stereo not given)	2	i	4	i
CC(C)(C)c1ccc(C(=O)NC(=S)NNC(=O)COc2ccccc2)cc1	-8	i	-14	-5.1*
CN1CCc2c(n(CC(O)CNCc3ccccc3)c3ccccc23)C1=O (stereo not given)	0	i	-2	i
COc1ccc(-c2csc(N(CCCN(C)C)C(=O)c3ccccc3F)n2)cc1	0	i	5	i
O=C(COc1cccc2ccccc12)Nc1ccc(Cl)cc1C(=O)O	0	i	4	-7.3*
CC(=O)c1cccc(NC(=O)c2c(-c3c(F)cccc3Cl)noc2C)c1	3	x	-1	x
O=C(Nc1ncccn1)c1cc([N+](=O)[O-])cc([N+](=O)[O-])c1	2	i	2	i
CCOc1ccc(OCCC(=O)N(CC)CC(=O)Nc2ccccc2C(F)(F)F)cc1	-8	i	0	i
CC(C)CCN1CCN=C1Nc1ccccc1	-3	i	6	i
CCOc1ccccc1OCCN1CCC(Cc2ccccc2)CC1	1	i	-1	i
CCCCc1nc2cc(C(=O)N3CCN(c4cnccn4)CC3)ccc2o1	6	i	-3	-9.7*
CCCCCCCCNC(=O)/C(C#N)=C/c1ccccc1[N+](=O)[O-]	-5	i	3	i
COc1cccc(-c2nc(C=O)cs2)c1	5	i	-1	-5*
O=C(Nc1nc(=S)ss1)c1ccc(Cl)cc1Cl	-21	i	-23	-9.2*
CCn1c(-c2ccccc2Cl)nn(CC(=O)Nc2ccc(OC)cc2)c1=S	9	i	-2	i

High-throughput results: PubChem, several laboratories
